This passage reports inhibition, residual activity and percent of control results from ChEMBL document CHEMBL5696442, “Discovery of type II inhibitors of TGFβ-activated kinase 1 (TAK1) and mitogen-activated protein kinase kinase kinase kinase 2 (MAP4K2)” (J Med Chem, 2015).

Test [1] concerns Epidermal growth factor receptor (Homo sapiens), P00533 [L858R]. In words: Inhibition of EGFR L858R mutant (unknown origin) at 1 uM by Ambit Kinomescan binding assay relative to control.
For test [2], the target named is Ephrin type-A receptor 5 (Homo sapiens) (UniProt P54756). In words: Inhibition of EPHA5 (unknown origin) at 1 uM by Ambit Kinomescan binding assay relative to control.
Test [3] concerns the target Protein-tyrosine kinase 6 (Homo sapiens) (UniProt Q13882). Put plainly: Inhibition of BRK (unknown origin) at 1 uM by Ambit Kinomescan binding assay relative to control; values are per cent of control.
The target in test [4] is Proto-oncogene tyrosine-protein kinase receptor Ret (Homo sapiens) (UniProt P07949). In words: Inhibition of RET (unknown origin) at 1 uM by Ambit Kinomescan binding assay relative to control; values are per cent of control.
For test [5], the target named is Phosphatidylinositol 3-kinase C2 domain-containing subunit gamma (Homo sapiens) (UniProt O75747). Put plainly: Inhibition of PIK3C2G (unknown origin) at 1 uM by Ambit Kinomescan binding assay relative to control; values are per cent of control.
For test [6], the target named is Dual specificity tyrosine-phosphorylation-regulated kinase 1B (Homo sapiens) (UniProt Q9Y463). In words: Inhibition of DYRK1B (unknown origin) at 10 uM by Ambit Kinomescan binding assay.
The target of test [7] is T1, Serine/threonine-protein kinase 3 (Homo sapiens) (UniProt Q13188).
T1 sequence (whole entry): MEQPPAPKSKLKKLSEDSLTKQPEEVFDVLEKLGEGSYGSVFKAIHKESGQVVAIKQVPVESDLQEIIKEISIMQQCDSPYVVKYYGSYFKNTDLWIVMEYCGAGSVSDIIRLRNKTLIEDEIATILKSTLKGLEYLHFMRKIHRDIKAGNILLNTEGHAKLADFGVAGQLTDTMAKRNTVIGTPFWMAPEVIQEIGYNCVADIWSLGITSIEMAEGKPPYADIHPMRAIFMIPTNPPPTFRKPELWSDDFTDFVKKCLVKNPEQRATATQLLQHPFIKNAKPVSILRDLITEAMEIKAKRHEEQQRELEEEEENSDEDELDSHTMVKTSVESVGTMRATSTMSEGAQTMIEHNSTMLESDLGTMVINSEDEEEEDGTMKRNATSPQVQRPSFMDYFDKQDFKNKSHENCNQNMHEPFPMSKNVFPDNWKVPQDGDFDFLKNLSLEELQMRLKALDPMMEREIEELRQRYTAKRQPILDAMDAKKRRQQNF
Put plainly: Inhibition of MST2 (unknown origin) at 10 uM by Ambit Kinomescan binding assay.

In test [8] the target is Cyclin-dependent kinase 17 (Homo sapiens) (UniProt Q00537). In words: Inhibition of PCTK2 (unknown origin) at 10 uM by Ambit Kinomescan binding assay relative to control.
Chain of Cyclin-dependent kinase 17 (Homo sapiens) (Q00537 whole entry, looked up): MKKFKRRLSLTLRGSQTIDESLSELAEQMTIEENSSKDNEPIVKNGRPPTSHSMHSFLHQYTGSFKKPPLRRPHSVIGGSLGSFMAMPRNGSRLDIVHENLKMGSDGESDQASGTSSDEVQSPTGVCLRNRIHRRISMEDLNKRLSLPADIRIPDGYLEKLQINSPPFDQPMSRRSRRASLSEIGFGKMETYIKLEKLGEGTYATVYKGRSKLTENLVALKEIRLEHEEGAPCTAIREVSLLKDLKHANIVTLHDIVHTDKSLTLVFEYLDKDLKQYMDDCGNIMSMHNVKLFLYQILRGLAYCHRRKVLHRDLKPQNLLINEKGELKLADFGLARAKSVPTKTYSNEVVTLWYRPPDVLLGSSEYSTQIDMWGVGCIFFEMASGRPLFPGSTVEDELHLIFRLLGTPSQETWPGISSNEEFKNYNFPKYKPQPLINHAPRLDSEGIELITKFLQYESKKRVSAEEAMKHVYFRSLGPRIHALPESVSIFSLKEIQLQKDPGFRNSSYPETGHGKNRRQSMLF
In test [9] the target is Rho-associated protein kinase 2 (Homo sapiens) (UniProt O75116). Put plainly: Inhibition of ROCK2 (unknown origin) at 10 uM by Ambit Kinomescan binding assay. Summed up: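 ATP-site competition binding assay across a panel of more than 420 kinases, with each compound tested at 10 or 1 μM.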
Chain of Rho-associated protein kinase 2 (Homo sapiens) (O75116 whole entry, looked up): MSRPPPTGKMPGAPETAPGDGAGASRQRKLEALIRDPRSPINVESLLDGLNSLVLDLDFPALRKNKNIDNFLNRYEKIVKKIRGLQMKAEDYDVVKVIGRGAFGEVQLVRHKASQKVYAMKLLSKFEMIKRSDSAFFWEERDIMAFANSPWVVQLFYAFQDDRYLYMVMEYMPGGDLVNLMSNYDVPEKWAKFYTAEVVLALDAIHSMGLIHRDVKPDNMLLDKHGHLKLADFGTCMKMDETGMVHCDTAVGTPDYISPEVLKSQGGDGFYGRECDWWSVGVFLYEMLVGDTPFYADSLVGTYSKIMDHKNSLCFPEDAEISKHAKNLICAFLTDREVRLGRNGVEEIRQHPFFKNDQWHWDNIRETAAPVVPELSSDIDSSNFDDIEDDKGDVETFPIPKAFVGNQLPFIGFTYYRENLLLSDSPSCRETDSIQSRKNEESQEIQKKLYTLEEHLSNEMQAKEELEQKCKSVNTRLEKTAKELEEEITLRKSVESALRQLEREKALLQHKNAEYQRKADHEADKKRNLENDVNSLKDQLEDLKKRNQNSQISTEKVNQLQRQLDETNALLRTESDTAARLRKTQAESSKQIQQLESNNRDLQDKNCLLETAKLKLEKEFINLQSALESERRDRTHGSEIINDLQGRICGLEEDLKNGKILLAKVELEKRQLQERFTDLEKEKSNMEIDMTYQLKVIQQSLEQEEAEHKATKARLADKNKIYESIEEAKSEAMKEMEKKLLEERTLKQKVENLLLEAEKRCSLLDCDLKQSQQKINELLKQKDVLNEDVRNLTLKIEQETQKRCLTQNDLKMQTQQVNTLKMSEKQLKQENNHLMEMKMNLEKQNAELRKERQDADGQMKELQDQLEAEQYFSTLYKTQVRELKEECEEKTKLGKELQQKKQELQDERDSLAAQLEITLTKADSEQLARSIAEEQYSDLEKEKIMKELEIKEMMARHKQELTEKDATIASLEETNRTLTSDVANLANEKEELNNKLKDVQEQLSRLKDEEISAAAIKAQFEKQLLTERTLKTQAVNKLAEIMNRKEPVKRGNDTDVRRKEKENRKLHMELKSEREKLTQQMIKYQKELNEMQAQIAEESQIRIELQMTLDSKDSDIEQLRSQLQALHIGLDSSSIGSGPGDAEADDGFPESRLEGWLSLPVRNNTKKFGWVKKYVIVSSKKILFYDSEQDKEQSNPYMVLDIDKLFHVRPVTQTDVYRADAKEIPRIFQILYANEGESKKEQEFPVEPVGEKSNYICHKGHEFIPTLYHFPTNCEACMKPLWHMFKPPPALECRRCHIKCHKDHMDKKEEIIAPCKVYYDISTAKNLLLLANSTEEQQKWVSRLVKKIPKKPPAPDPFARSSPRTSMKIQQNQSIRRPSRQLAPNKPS
In test [10] the target is Activated CDC42 kinase 1 (Homo sapiens) (UniProt Q07912). Put plainly: Inhibition of ACK Lys1 labeling site in human A-375 cells at 5 uM by KiNativ Profiling analysis relative to control. The test is classed as cell-based.
For test [11], the target named is T2, Serine/threonine-protein kinase Chk1 (Homo sapiens) (UniProt O14757).
T2 sequence (whole entry): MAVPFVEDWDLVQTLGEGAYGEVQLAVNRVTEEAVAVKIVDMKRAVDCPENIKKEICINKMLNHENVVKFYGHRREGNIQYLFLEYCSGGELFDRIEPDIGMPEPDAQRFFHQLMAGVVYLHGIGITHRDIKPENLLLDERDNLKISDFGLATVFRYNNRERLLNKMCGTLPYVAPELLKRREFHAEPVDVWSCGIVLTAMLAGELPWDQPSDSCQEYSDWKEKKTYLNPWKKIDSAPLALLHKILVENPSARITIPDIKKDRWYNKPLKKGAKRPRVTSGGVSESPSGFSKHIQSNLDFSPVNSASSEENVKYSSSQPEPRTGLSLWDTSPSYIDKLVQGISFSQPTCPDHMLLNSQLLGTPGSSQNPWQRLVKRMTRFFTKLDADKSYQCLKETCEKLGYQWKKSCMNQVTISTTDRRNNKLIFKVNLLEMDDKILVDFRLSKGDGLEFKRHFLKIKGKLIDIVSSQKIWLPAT
Put plainly: Inhibition of CHK1 Lys2 labeling site harbouring DIKPENLLLDERDNLK in human A-375 cells at 0.5 uM by KiNativ Profiling analysis relative to control. The test is classed as cell-based.

For test [12], the target named is T3, Dual specificity mitogen-activated protein kinase kinase 6 (Homo sapiens) (UniProt P52564).
T3 sequence (whole entry): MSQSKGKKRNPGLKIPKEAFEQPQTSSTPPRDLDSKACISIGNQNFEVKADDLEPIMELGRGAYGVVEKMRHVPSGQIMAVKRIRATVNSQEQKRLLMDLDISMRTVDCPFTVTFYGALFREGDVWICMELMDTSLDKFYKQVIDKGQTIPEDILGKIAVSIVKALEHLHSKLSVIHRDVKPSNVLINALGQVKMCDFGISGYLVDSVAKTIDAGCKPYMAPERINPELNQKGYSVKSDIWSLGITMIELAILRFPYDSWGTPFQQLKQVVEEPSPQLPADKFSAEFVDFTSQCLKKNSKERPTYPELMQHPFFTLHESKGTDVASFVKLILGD
In words: Inhibition of MAP2K6 K1 labeling site in human Huh-7 cells at 10 uM by KiNativ Profiling analysis relative to control. The test is classed as cell-based.

Test [13] deals with Serine/threonine-protein kinase WNK1 (Homo sapiens) (UniProt Q9H4A3). Put plainly: Inhibition of Wnk1 ACT labeling site in human Huh-7 cell lysate at 1 uM by KiNativ Profiling analysis relative to control. The test is classed as subcellular.
Chain of Serine/threonine-protein kinase WNK1 (Homo sapiens) (Q9H4A3 whole entry, looked up): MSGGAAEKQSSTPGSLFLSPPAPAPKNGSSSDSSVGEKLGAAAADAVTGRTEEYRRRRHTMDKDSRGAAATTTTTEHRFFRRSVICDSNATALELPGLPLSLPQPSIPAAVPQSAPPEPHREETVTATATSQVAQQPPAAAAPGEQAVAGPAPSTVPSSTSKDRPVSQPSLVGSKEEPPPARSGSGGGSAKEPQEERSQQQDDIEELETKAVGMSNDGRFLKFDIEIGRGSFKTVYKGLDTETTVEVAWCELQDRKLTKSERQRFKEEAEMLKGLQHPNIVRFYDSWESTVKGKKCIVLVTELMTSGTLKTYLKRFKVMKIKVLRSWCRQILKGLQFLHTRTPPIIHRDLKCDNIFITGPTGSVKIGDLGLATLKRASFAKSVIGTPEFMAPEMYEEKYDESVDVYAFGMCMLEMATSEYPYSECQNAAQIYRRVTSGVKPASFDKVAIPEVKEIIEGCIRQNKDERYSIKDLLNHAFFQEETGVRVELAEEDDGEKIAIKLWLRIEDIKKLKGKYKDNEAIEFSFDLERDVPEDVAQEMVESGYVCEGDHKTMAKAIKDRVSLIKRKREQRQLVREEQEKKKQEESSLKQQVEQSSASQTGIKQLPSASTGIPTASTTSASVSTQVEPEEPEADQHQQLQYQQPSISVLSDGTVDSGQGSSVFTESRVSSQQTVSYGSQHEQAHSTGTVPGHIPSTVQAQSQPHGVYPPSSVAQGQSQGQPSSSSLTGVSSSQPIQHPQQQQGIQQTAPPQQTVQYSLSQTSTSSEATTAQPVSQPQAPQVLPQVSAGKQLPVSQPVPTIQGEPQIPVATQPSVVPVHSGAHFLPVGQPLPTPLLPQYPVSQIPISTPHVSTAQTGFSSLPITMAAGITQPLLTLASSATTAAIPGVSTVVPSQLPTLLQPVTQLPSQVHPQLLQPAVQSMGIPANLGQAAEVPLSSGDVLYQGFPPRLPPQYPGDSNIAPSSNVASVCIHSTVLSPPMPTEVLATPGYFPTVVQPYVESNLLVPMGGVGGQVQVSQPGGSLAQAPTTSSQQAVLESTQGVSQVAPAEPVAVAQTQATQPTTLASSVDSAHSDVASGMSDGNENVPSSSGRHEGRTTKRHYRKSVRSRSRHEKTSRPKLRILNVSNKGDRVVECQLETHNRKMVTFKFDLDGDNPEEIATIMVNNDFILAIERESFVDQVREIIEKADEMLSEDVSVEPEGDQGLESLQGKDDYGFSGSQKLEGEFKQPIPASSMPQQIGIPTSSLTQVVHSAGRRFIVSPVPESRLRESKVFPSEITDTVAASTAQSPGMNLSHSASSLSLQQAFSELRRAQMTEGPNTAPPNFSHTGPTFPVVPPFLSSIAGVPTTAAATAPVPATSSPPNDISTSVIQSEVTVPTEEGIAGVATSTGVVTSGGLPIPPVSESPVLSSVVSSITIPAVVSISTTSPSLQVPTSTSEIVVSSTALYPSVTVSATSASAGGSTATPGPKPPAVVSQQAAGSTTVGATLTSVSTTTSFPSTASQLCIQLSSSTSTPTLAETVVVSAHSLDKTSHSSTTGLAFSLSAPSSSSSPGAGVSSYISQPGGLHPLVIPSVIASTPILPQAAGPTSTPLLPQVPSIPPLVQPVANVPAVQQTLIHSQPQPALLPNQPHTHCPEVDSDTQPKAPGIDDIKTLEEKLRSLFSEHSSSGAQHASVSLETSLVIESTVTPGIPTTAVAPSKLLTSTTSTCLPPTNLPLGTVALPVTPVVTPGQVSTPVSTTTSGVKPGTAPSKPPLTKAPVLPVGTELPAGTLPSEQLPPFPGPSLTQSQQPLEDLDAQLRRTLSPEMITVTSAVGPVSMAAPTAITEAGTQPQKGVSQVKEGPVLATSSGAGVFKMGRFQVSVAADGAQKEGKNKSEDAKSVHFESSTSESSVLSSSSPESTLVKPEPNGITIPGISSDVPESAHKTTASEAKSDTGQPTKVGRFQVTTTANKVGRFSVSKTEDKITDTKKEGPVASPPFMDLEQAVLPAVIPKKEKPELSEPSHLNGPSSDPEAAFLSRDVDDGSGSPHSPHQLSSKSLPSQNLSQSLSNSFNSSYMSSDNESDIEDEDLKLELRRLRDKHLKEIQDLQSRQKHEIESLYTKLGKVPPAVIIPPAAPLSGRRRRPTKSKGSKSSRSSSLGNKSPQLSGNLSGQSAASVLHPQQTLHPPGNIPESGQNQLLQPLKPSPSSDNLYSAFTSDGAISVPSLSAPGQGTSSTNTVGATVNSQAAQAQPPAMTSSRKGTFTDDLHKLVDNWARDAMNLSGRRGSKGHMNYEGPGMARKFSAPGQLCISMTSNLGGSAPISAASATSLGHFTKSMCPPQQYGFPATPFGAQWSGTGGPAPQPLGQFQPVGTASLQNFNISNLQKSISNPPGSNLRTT
Test [14] deals with Serine/threonine-protein kinase 10 (Homo sapiens) (UniProt O94804). In words: Inhibition of LOK Lys2 labeling site in human Huh-7 cells at 1 uM by KiNativ Profiling analysis relative to control. The test is classed as cell-based.

Calls of active or inactive are those of the source. The calls are words filed in the database; no cut-off is given here.

Chain of Protein-tyrosine kinase 6 (Homo sapiens) (Q13882 whole entry, looked up): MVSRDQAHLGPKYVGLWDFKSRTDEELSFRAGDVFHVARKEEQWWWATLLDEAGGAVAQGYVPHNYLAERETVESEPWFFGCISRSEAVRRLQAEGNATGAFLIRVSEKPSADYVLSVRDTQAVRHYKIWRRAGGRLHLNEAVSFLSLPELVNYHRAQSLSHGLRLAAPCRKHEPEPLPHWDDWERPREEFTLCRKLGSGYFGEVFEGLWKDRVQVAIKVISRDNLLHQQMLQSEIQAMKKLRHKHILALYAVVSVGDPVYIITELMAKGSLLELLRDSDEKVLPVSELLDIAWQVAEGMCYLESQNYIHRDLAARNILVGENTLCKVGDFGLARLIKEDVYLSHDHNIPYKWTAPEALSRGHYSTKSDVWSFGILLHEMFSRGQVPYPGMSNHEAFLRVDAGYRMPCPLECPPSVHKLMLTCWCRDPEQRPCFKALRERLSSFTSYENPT

Take `CCN1CCN(Cc2ccc(NC(=O)c3ccc(C)c(/C=C/c4cnc5[nH]ccc5c4OC)c3)cc2C(F)(F)F)CC1`: the inhibition in test [1] is 4%; in [2] it was 21%. Moreover, the residual activity came to 64% in test [3] and 100% in test [5]. Besides, the percent of control in [4] is 0%.
`CCN1CCN(Cc2ccc(NC(=O)c3ccc(C)c(Oc4ccnc5[nH]ccc45)c3)cc2C(F)(F)F)CC1`: the inhibition result in [6], in test [7] and in [9] was “inactive” each time. The inhibition came out at 0.1% in [8], 6.1% in test [10], 41.1% in test [11] and 5.5% in test [12].
With `CNc1cc(Oc2cc(C(=O)Nc3cc(N4CCN(C)CC4)cc(C(F)(F)F)c3)ccc2C)ncn1`, the inhibition in test [13] is -6.9%; in test [14], 19%.
